Measurements as given in ChEMBL document CHEMBL1123779, “Modifications of primaquine as antimalarials. 4. 5-Alkoxy derivatives of primaquine” (J Med Chem, 1987).

What was measured:
Plasmodium cynomolgi [1] = assay: Cures in Plasmodium cynomolgi infected Rhesus monkeys (Macaca mulatta) on 0.316 mg/kg/day after 7 days; cured 3 of 3; assay type: functional
Plasmodium cynomolgi [2] = assay: Cures in Plasmodium cynomolgi infected Rhesus monkeys (Macaca mulatta) on 1 mg/kg/day after 7 days; cured 1 of 1; assay type: functional
Plasmodium cynomolgi [3] = assay: Cures in Plasmodium cynomolgi infected Rhesus monkeys (Macaca mulatta) on 3.16 mg/kg/day after 7 days; cured 0 of 1; assay type: functional
Plasmodium cynomolgi [4] = assay: Radical curative antimalarial activity against Plasmodium cynomolgi in Rhesus monkeys (Macaca mulatta) at 0.1 mg/kg/day over 7 days; cured 5 of 5; assay type: functional
Mus musculus [5] = assay: Suppressive blood schizonticidal antimalarial activity evaluated in the trophozoite-induced Plasmodium berghei infection in mice (Mus musculus) at a dose 10 mg/kg given as no. of cures; assay type: functional
Method in brief: (§1)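 Run at the Rane Laboratory with blood-induced P. berghei infections in mice, five animals per group. A cure is a mouse surviving to 60 days postinfection. Deaths before day 6 are recorded separately as toxic deaths. Activity is scored from the increase in mean survival time over untreated controls, and counts as active when treated MST is more than twice control MST.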

Mus musculus [6] = assay: Suppressive blood schizonticidal antimalarial activity evaluated in the trophozoite-induced Plasmodium berghei infection in mice (Mus musculus) at a dose 2.5 mg/kg given as number of cures; assay type: functional; method in brief: as §1
Mus musculus [7] = assay: Suppressive blood schizonticidal antimalarial activity evaluated in the trophozoite-induced Plasmodium berghei infection in mice (Mus musculus) at a dose 20 mg/kg given as no. of cures; assay type: functional; method in brief: as §1
Plasmodium berghei [8] = assay: Blood schizonticidal activity in trophozoite-induced Plasmodium berghei infected mice (Mus musculus) at 40 mg/kg; numbers cured; assay type: functional; method in brief: as §1
Mus musculus [9] = assay: Suppressive blood schizonticidal antimalarial activity evaluated in the trophozoite-induced Plasmodium berghei infection in mice (Mus musculus) at a dose 5 mg/kg given as no. of cures; assay type: functional; method in brief: as §1
Mus musculus [10] = assay: Suppressive blood schizonticidal antimalarial activity evaluated in the trophozoite-induced Plasmodium berghei infection in mice (Mus musculus) at a dose 80 mg/kg given as no. of cures; assay type: functional; method in brief: as §1
Mus musculus [11] = assay: Suppressive blood schizonticidal antimalarial activity evaluated in the trophozoite-induced Plasmodium berghei infection in mice (Mus musculus) at a dose 160 mg/kg given as no. of toxic deaths; assay type: functional
Method in brief: (§2)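 Rane Laboratory mouse test with blood-induced P. berghei infection, five mice per group. Toxic deaths are deaths occurring before the 6th day postinfection.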

Mus musculus [12] = assay: Suppressive blood schizonticidal antimalarial activity evaluated in the trophozoite-induced Plasmodium berghei infection in mice (Mus musculus) at a dose 320 mg/kg given as no. of toxic deaths; assay type: functional; method in brief: as §2
Plasmodium berghei [13] = assay: Suppressive blood schizonticidal antimalarial activity evaluated in the trophozoite-induced Plasmodium berghei infection in mice (Mus musculus) at a dose 640 mg/kg given as number of toxic deaths; assay type: toxicity, organism-based; parameters: dose 640 mg/kg; settings: in vivo; method in brief: as §2
Plasmodium cynomolgi [14] = assay: Cures in Plasmodium cynomolgi infected Rhesus monkeys (Macaca mulatta) on 1 mg/kg/day after 7 days; cured 2 of 2; assay type: functional
Plasmodium cynomolgi [15] = assay: Cures in Plasmodium cynomolgi infected Rhesus monkeys (Macaca mulatta) on 0.1 mg/kg/day after 7 days; cured 3 of 4; assay type: functional
Method in brief: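 Radical curative test run by the SEATO Medical Research Laboratory, Bangkok, in rhesus monkeys with sporozoite-induced P. cynomolgi infection. Cures are recorded as the number cured out of the number treated.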

Mus musculus [16] = assay: Suppressive blood schizonticidal antimalarial activity evaluated in the trophozoite-induced Plasmodium berghei infection in mice (Mus musculus) at a dose 80 mg/kg given as no. of toxic deaths; assay type: functional; method in brief: as §2
Plasmodium cynomolgi [17] = assay: Cures in Plasmodium cynomolgi infected Rhesus monkeys (Macaca mulatta) on 0.316 mg/kg/day after 7 days; cured 0 of 2; assay type: functional
Plasmodium cynomolgi [18] = assay: Cures in Plasmodium cynomolgi infected Rhesus monkeys (Macaca mulatta) on 1 mg/kg/day after 7 days; cured 3 of 4; assay type: functional
Plasmodium cynomolgi [19] = assay: Cures in Plasmodium cynomolgi infected Rhesus monkeys (Macaca mulatta) on 0.1 mg/kg/day after 7 days (x7); cured 0 of 2; assay type: functional
Plasmodium berghei [20] = assay: Blood schizonticidal antimalarial activity in the trophozoite-induced Plasmodium berghei infection in mice (Mus musculus) at 20 mg/kg; assay type: functional; parameters: unit not given beside the values
Method in brief: (§3)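 Run at the Rane Laboratory in mice infected with blood-induced P. berghei, five animals per group. Activity is the increase in mean survival time over untreated infected controls. A compound counts as active when treated-group MST is more than twice the control MST. Cures are mice surviving at 60 days postinfection.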

Mus musculus [21] = assay: Suppressive blood schizonticidal antimalarial activity evaluated in the trophozoite-induced Plasmodium berghei infection in mice (Mus musculus) at a dose 10 mg/kg; assay type: functional; method in brief: as §3
Mus musculus [22] = assay: Suppressive blood schizonticidal antimalarial activity evaluated in the trophozoite-induced Plasmodium berghei infection in mice (Mus musculus) at a dose 160 mg/kg; assay type: functional; method in brief: as §3
Plasmodium cynomolgi [23] = assay: Radical curative antimalarial activity against Plasmodium cynomolgi in Rhesus monkeys (Macaca mulatta) at 0.316 mg/kg/day over 7 days; cured 3 of 5; assay type: functional
Plasmodium cynomolgi [24] = assay: Cures in Plasmodium cynomolgi infected Rhesus monkeys (Macaca mulatta) on 0.1 mg/kg/day after 7 days; cured 1 of 3; assay type: functional
Mus musculus [25] = assay: Suppressive blood schizonticidal antimalarial activity evaluated in the trophozoite-induced Plasmodium berghei infection in mice (Mus musculus) at a dose 20 mg/kg given as number of toxic deaths; assay type: ADME, organism-based; parameters: dose 20 mg/kg; settings: in vivo; method in brief: as §2
Mus musculus [26] = assay: Suppressive blood schizonticidal antimalarial activity evaluated in the trophozoite-induced Plasmodium berghei infection in mice (Mus musculus) at a dose 40 mg/kg given as number of toxic deaths; assay type: ADME, organism-based; parameters: dose 40 mg/kg; settings: in vivo; method in brief: as §2
Plasmodium cynomolgi [27] = assay: Cures in Plasmodium cynomolgi infected Rhesus monkeys (Macaca mulatta) on 0.316 mg/kg/day after 7 days; cured 1 of 1; assay type: functional
Plasmodium cynomolgi [28] = assay: Cures in Plasmodium cynomolgi infected Rhesus monkeys (Macaca mulatta) on 0.1 mg/kg/day after 7 days; cured 0 of 1; assay type: functional
Mus musculus [29] = assay: Suppressive blood schizonticidal antimalarial activity evaluated in the trophozoite-induced Plasmodium berghei infection in mice (Mus musculus) at a dose 40 mg/kg; assay type: functional; method in brief: as §1
Mus musculus [30] = assay: Suppressive blood schizonticidal antimalarial activity evaluated in the trophozoite-induced Plasmodium berghei infection in mice (Mus musculus) at a dose 2.5 mg/kg; assay type: functional; method in brief: as §3
Mus musculus [31] = assay: Suppressive blood schizonticidal antimalarial activity evaluated in the trophozoite-induced Plasmodium berghei infection in mice (Mus musculus) at a dose 5 mg/kg; assay type: functional; parameters: unit not given beside the values; method in brief: as §3
Mus musculus [32] = assay: Suppressive blood schizonticidal antimalarial activity evaluated in the trophozoite-induced Plasmodium berghei infection in mice (Mus musculus) at a dose 80 mg/kg; assay type: functional; parameters: unit not given beside the values; method in brief: as §3
Plasmodium cynomolgi [33] = assay: Cures in Plasmodium cynomolgi infected Rhesus monkeys (Macaca mulatta) on 0.316 mg/kg/day after 7 days; cured 2 of 3; assay type: functional
Plasmodium cynomolgi [34] = assay: Radical curative antimalarial activity against Plasmodium cynomolgi infected Rhesus monkeys (Macaca mulatta) after 7 days at 0.1 mg/kg/day dose; cured 2 of 4; assay type: functional
Plasmodium cynomolgi [35] = assay: Cures in Plasmodium cynomolgi infected Rhesus monkeys (Macaca mulatta) on 1 mg/kg/day after 7 days; cured 0 of 1; assay type: functional
Plasmodium cynomolgi [36] = assay: Cures in Plasmodium cynomolgi infected Rhesus monkeys (Macaca mulatta) on 10.0 mg/kg/day after 7 days; cured 1 of 1; assay type: functional
Plasmodium cynomolgi [37] = assay: Cures in Plasmodium cynomolgi infected Rhesus monkeys (Macaca mulatta) on 3.16 mg/kg/day after 7 days; cured 2 of 2; assay type: functional
Mus musculus [38] = assay: Suppressive blood schizonticidal antimalarial activity evaluated in the trophozoite-induced Plasmodium berghei infection in mice (Mus musculus) at a dose 160 mg/kg given as no. of cures; assay type: functional; method in brief: as §1
Mus musculus [39] = assay: Suppressive blood schizonticidal antimalarial activity evaluated in the trophozoite-induced Plasmodium berghei infection in mice (Mus musculus) at a dose 320 mg/kg given as number of cures; assay type: functional; method in brief: as §1
Mus musculus [40] = assay: Suppressive blood schizonticidal antimalarial activity evaluated in the trophozoite-induced Plasmodium berghei infection in mice (Mus musculus) at a dose 640 mg/kg given as no. of cures; assay type: functional; method in brief: as §1

CCCCCCOc1c(OC)cc(NC(C)CCCN)c2nccc(C)c12 (stereo not given) [WR-242511]
Cures/no. of animals (Plasmodium cynomolgi [1]): 3
Cures/no. of animals (Plasmodium cynomolgi [2]): 1
Cures/no. of animals (Plasmodium cynomolgi [3]): 0
Cures/no. of animals (Plasmodium cynomolgi [4]): 5
Cures (Mus musculus [5]): 1
Cures (Mus musculus [6]): 1
Cures (Mus musculus [7]): 5
Cures (Plasmodium berghei [8]): 5
Cures (Mus musculus [9]): 1
Cures (Mus musculus [10]): 4
Toxic deaths (Mus musculus [11]): 3
Toxic deaths (Mus musculus [12]): 5
Toxic deaths (Plasmodium berghei [13]): 5

CCCCCOc1c(OC)cc(NC(C)CCCN)c2nccc(C)c12 (stereo not given)
Cures/no. of animals (Plasmodium cynomolgi [14]): 2
Cures/no. of animals (Plasmodium cynomolgi [15]): 3
Cures (Mus musculus [5]): 5
Cures (Mus musculus [6]): 2
Cures (Mus musculus [7]): 4
Cures (Plasmodium berghei [8]): 1
Cures (Mus musculus [9]): 5
Toxic deaths (Mus musculus [11]): 4
Toxic deaths (Mus musculus [12]): 5
Toxic deaths (Plasmodium berghei [13]): 5
Toxic deaths (Mus musculus [16]): 2

CCCCCCOc1c(OC)cc(NC(C)CCCN)c2ncc(C)cc12 (stereo not given)
Cures/no. of animals (Plasmodium cynomolgi [17]): 0
Cures/no. of animals (Plasmodium cynomolgi [18]): 3
Cures/no. of animals (Plasmodium cynomolgi [19]): 0
Cures (Plasmodium berghei [8]): 2
Cures (Mus musculus [10]): 1
Toxic deaths (Mus musculus [12]): 3
Toxic deaths (Plasmodium berghei [13]): 4
Delta MST (Plasmodium berghei [20]): 8.2
Delta MST (Mus musculus [21]): 0.2
Delta MST (Mus musculus [22]): 7.6

COc1cc(NC(C)CCCN)c2nccc(C)c2c1OCCCCCCOCc1ccccc1 (stereo not given)
Cures/no. of animals (Plasmodium cynomolgi [23]): 3
Cures/no. of animals (Plasmodium cynomolgi [14]): 2
Cures/no. of animals (Plasmodium cynomolgi [24]): 1
Cures (Mus musculus [5]): 4
Cures (Mus musculus [6]): 1
Cures (Mus musculus [9]): 2
Toxic deaths (Mus musculus [25]): 2
Toxic deaths (Mus musculus [26]): 5

C=CCCOc1c(OC)cc(NC(C)CCCN)c2nccc(C)c12 (stereo not given)
Cures/no. of animals (Plasmodium cynomolgi [27]): 1
Cures/no. of animals (Plasmodium cynomolgi [2]): 1
Cures/no. of animals (Plasmodium cynomolgi [28]): 0
Cures (Mus musculus [29]): 1
Toxic deaths (Mus musculus [11]): 5
Toxic deaths (Mus musculus [12]): 5
Toxic deaths (Plasmodium berghei [13]): 5
Delta MST (Mus musculus [30]): 7.5
Delta MST (Plasmodium berghei [20]): 8.8
Delta MST (Mus musculus [21]): 7.5
Delta MST (Mus musculus [31]): 8.1
Delta MST (Mus musculus [32]): 0

CCCCCCOc1c(OC)cc(NC(C)CCCN)c2nc(C)cc(C)c12 (stereo not given)
Cures/no. of animals (Plasmodium cynomolgi [33]): 2
Cures/no. of animals (Plasmodium cynomolgi [34]): 2
Cures/no. of animals (Plasmodium cynomolgi [2]): 1
Cures (Mus musculus [5]): 1
Cures (Mus musculus [7]): 2
Cures (Plasmodium berghei [8]): 5
Toxic deaths (Mus musculus [11]): 5
Toxic deaths (Mus musculus [12]): 5
Toxic deaths (Plasmodium berghei [13]): 5
Toxic deaths (Mus musculus [16]): 5
Delta MST (Mus musculus [31]): 7.3

CCCCCCCCCCCOc1c(OC)cc(NC(C)CCCN)c2nccc(C)c12 (stereo not given)
Cures/no. of animals (Plasmodium cynomolgi [35]): 0
Cures/no. of animals (Plasmodium cynomolgi [36]): 1
Cures/no. of animals (Plasmodium cynomolgi [37]): 2
Cures (Mus musculus [38]): 5
Cures (Mus musculus [39]): 5
Cures (Plasmodium berghei [8]): 1
Cures (Mus musculus [40]): 5
Cures (Mus musculus [10]): 2
Delta MST (Plasmodium berghei [20]): 1
Delta MST (Mus musculus [21]): 3.7
